Test results: ChEMBL document CHEMBL2176992, “Synthesis and structure-activity relationship of (E)-phenoxyacrylic amide derivatives as hypoxia-inducible factor (HIF) 1α inhibitors” (J Med Chem, 2012)
Values after ≈ are worked out from the molar mass of the structure shown. Active and inactive are the calls of the source. The calls are words filed in the database; no cut-off is given here.

Experiments:
[1] = target: T1, Hypoxia-inducible factor 1-alpha (Homo sapiens, UniProt Q16665); assay: Inhibition of HIF1alpha in human HCT116 cells under hypoxic condition after 16 hrs by dual luciferase reporter gene assay; assay type: cell-based; conditions: hct-116
In short: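 HRE-luciferase reporter in HCT116 cells under hypoxia (1% O2, 94% N2, 5% CO2); luciferase read-out. IC50 from the mean of three experiments; LW6 positive control.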
Target sequence in this assay (Q16665 whole entry): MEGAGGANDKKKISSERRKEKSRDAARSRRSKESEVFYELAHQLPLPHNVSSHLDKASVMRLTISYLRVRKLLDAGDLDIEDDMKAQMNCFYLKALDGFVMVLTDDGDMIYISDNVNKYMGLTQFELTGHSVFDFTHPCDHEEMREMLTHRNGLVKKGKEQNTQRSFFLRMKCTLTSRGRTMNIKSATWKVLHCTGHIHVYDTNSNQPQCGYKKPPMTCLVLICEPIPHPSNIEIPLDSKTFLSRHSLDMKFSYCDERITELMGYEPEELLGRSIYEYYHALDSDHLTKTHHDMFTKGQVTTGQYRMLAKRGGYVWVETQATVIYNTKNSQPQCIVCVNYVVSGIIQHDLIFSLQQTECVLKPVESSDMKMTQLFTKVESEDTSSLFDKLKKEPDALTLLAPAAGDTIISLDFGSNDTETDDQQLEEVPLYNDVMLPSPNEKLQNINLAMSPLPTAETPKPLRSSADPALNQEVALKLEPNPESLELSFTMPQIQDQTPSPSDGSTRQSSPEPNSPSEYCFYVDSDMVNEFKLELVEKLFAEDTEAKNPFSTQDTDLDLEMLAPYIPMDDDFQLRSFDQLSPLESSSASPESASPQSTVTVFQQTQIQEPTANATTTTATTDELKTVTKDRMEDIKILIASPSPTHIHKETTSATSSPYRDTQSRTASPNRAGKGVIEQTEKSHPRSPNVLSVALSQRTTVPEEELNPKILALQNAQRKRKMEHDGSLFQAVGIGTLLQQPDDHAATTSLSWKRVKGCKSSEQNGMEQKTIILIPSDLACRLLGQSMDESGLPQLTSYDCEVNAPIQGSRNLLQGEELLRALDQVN

[2] = tested on: HCT-116; assay: Cytotoxicity against human HCT116 cells assessed as cell viability after 48 hrs by SRB assay; assay type: cell-based; conditions: hct-116, 48 h
In short: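 Cell viability of HCT116 by sulforhodamine B assay under the hypoxic reporter-assay conditions; mean of three experiments.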

[3] = Kinetic solubility of the compound in water at pH 9 by nephlometry; assay type: physicochemical; conditions: read-out: Kinetic_solubility
In short: (§1)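 Kinetic aqueous solubility determined by nephelometry at pH 2, 7.4 and 9; values are the mean of three experiments.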

[4] = Kinetic solubility of the compound in water at pH 2 by nephlometry; assay type: physicochemical; conditions: read-out: Kinetic_solubility; in short: as §1
[5] = Kinetic solubility of the compound in water at pH 7.4 by nephlometry; assay type: physicochemical; conditions: read-out: Kinetic_solubility; in short: as §1
[6] = tested on: HCT-116; assay: Inhibition of HIF1beta expression in human HCT116 cells under hypoxic condition assessed as protein accumulation at 0.05 to 30 uM by Western blot analysis; assay type: functional, cell-based
In short: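 HCT116 cells under hypoxia treated with compound at various concentrations; HIF-1β protein level in lysates assessed by Western blot alongside HIF-1α.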

[7] = tested on: HeLa; assay: Inhibition of HIF1alpha expression in human HeLa cells under hypoxic condition assessed as decrease in protein accumulation by Western blot analysis; assay type: functional, cell-based
In short: (§2)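 Cells held under hypoxia (1% O2, 94% N2, 5% CO2) with compound at various concentrations; HIF-1α protein in lysates detected by Western blot. LW6 as control; HIF-1β also probed.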

[8] = target: T1, Hypoxia-inducible factor 1-alpha; assay: Inhibition of HIF1alpha in human HCT116 cells under hypoxic condition assessed as increase in VHL expression at 2 to 5 uM by dual luciferase reporter gene assay; assay type: cell-based; conditions: HCT-116
In short: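 HCT116 cells were exposed to 0, 2 or 5 μM compound under hypoxia (1% O2, 94% N2, 5% CO2). They were lysed in RIPA buffer, and total lysates were examined for VHL expression.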
Target sequence in this assay (Q16665 whole entry, looked up): as the sequence (Q16665 whole entry) above

[9] = target: T1, Hypoxia-inducible factor 1-alpha; assay: Inhibition of HIF1alpha in human HCT116 cells under normoxic condition assessed as increase in VHL expression at 2 to 5 uM by dual luciferase reporter gene assay; assay type: cell-based; conditions: HCT-116
Target sequence in this assay (Q16665 whole entry, looked up): as the sequence (Q16665 whole entry) above

[10] = tested on: HCT-116; assay: Inhibition of HIF1alpha expression in human HCT116 cells under hypoxic condition assessed as decrease in protein accumulation by Western blot analysis; assay type: functional, cell-based; in short: as §2
[11] = tested on: PC-3; assay: Inhibition of HIF1alpha expression in human PC3 cells under hypoxic condition assessed as decrease in protein accumulation by Western blot analysis; assay type: functional, cell-based; in short: as §2
[12] = target: T1, Hypoxia-inducible factor 1-alpha; assay: Inhibition of HIF1alpha in human HCT116 cells under hypoxic condition assessed as decrease in EPO mRNA expression by RT-PCR analysis; assay type: cell-based; conditions: HCT-116
In short: (§3)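 HCT116 cells were treated under hypoxia (1% O2, 94% N2, 5% CO2), and the 2 μM test level was named. mRNA of HIF-1α and its targets (VEGF, EPO, MMP-9) was measured by RT-PCR.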
Target sequence in this assay (Q16665 whole entry, looked up): as the sequence (Q16665 whole entry) above

[13] = target: T1, Hypoxia-inducible factor 1-alpha; assay: Inhibition of HIF1alpha in human HCT116 cells under hypoxic condition at 5 uM after 12 hrs by dual luciferase reporter gene assay in presence of dipyridol; assay type: cell-based; conditions: HCT-116
In short: (§4)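 HCT116 cells were cotransfected with pGL3-HRE-luciferase and pRL-SV40 and incubated 24 h. They were then held under hypoxia 4 h and treated with 5 μM compound for 12 h under hypoxia, with 200 μM dipyridol added where stated. Firefly luciferase was read against Renilla.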
Target sequence in this assay (Q16665 whole entry, looked up): as the sequence (Q16665 whole entry) above

[14] = tested on: HCT-116; assay: Downregulation of HIF1alpha mRNA expression in human HCT116 cells under hypoxic condition at 2 to 10 uM by RT-PCR analysis; assay type: functional, cell-based
In short: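 mRNA of HIF-1α and target genes measured by RT-PCR in compound-treated cells.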

[15] = tested on: HCT-116; assay: Antimigratory activity against human HCT116 cells assessed as inhibition of cell migration after 24 hrs by wound healing assay; assay type: functional, cell-based
In short: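 Scratch-wound migration of HCT116 cells formed with culture inserts; cells treated with compound or SU11248 and wound closure observed over 24 h.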

[16] = tested on: HUVEC; assay: Cytotoxicity against HUVECs assessed as growth inhibition at 1 to 5 uM after 48 hrs by SRB assay; assay type: cell-based; conditions: human
In short: (§5)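 HUVEC growth inhibition measured by sulforhodamine B assay, run in parallel with the Matrigel tube-formation incubation (compound or SU11248).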

[17] = target: T1, Hypoxia-inducible factor 1-alpha; assay: Inhibition of HIF1alpha in human HCT116 cells under hypoxic condition at 5 uM after 12 hrs by dual luciferase reporter gene assay in absence of dipyridol; assay type: cell-based; conditions: HCT-116; in short: as §4
Target sequence in this assay (Q16665 whole entry, looked up): as the sequence (Q16665 whole entry) above

[18] = tested on: LoVo; assay: Inhibition of HIF1alpha expression in human LoVo cells under hypoxic condition assessed as decrease in protein accumulation by Western blot analysis; assay type: functional, cell-based; in short: as §2
[19] = tested on: HUVEC; assay: Antiangiogenic activity in HUVECs under hypoxic condition assessed as inhibition of tube formation at 2 to 5 uM after 18 hrs; assay type: functional, cell-based; conditions: Homo sapiens
In short: (§6)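 HUVECs seeded on wells coated with ice-cold Matrigel, incubated with compound under 1% O2 for 18 h. Tubule branches photographed; SU11248 as VEGFR-inhibitor positive control.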

[20] = target: T1, Hypoxia-inducible factor 1-alpha; assay: Inhibition of HIF1alpha in human HCT116 cells under hypoxic condition assessed as decrease in VEGF mRNA expression by RT-PCR analysis; assay type: cell-based; conditions: HCT-116; in short: as §3
Target sequence in this assay (Q16665 whole entry, looked up): as the sequence (Q16665 whole entry) above

[21] = target: T1, Hypoxia-inducible factor 1-alpha; assay: Inhibition of HIF1alpha in human HCT116 cells under hypoxic condition assessed as decrease in MMP9 mRNA expression by RT-PCR analysis; assay type: cell-based; conditions: HCT-116; in short: as §3
[22] = tested on: A549; assay: Inhibition of HIF1alpha expression in human A549 cells under hypoxic condition assessed as decrease in protein accumulation by Western blot analysis; assay type: functional, cell-based; in short: as §2
[23] = target: T1, Hypoxia-inducible factor 1-alpha; assay: Inhibition of HIF1alpha in human HCT116 cells under hypoxic condition at 0.4 uM after 12 hrs by dual luciferase reporter gene assay in presence of dipyridol; assay type: cell-based; conditions: HCT-116
In short: (§7)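 Cells cotransfected with pGL3-HRE-luciferase and pRL-SV40, incubated 24 h, then 4 h hypoxia. Then treated with compound (17-AAG 0.4 μM; test 5 μM) with or without 200 μM dipyridol for 12 h under hypoxia. Firefly luciferase normalised to Renilla.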

[24] = target: T1, Hypoxia-inducible factor 1-alpha; assay: Inhibition of HIF1alpha in human HCT116 cells under hypoxic condition at 0.4 uM after 12 hrs by dual luciferase reporter gene assay in absence of dipyridol; assay type: cell-based; conditions: HCT-116; in short: as §7
[25] = tested on: HUVEC; assay: Antiangiogenic activity in HUVECs under hypoxic condition assessed as inhibition of tube formation at 2 uM after 18 hrs; assay type: functional, cell-based; conditions: Homo sapiens; in short: as §6
[26] = tested on: HUVEC; assay: Cytotoxicity against HUVECs assessed as growth inhibition at 0.5 to 2 uM after 48 hrs by SRB assay; assay type: cell-based; conditions: human; in short: as §5

Row | SMILES | IC50 [1] [nM] | Activity [2] [µM] | also measured
1 | COC(=O)c1cccc(NC(=O)/C=C/Oc2ccc(C34CC5CC(CC(C5)C3)C4)cc2C)c1 | 4120 | > 20 | 
2 | COC(=O)c1cccc(NC(=O)/C=C/Oc2ccc(C34CC5CC(CC(C5)C3)C4)cc2)c1 |  | > 20 | solubility kinetic [3]: 12.2 µM (≈ 5.27 µg/mL); solubility kinetic [4]: 4.25 µM (≈ 1.83 µg/mL); solubility kinetic [5]: 6.56 µM (≈ 2.83 µg/mL)
3 | O=C(/C=C/Oc1ccc(C23CC4CC(CC(C4)C2)C3)cc1)Nc1cccc(C(=O)NCc2ccco2)c1 | > 20000 | > 20 | 
4 | O=C(/C=C/Oc1ccc(C23CC4CC(CC(C4)C2)C3)cc1)Nc1cccc(C(=O)O)c1 | > 20000 | > 20 | 
5 | COC(=O)c1cccc(NC(=O)CCCOc2ccc(C34CC5CC(CC(C5)C3)C4)cc2)c1 | 15800 | > 20 | 
6 | COC(=O)c1cc(NC(=O)/C=C/Oc2ccc(C34CC5CC(CC(C5)C3)C4)cc2)ccc1O | > 20000 | > 20 | 
7 | CC(C)NC(=O)c1cccc(NC(=O)/C=C/Oc2ccc(C34CC5CC(CC(C5)C3)C4)cc2)c1 | > 20000 | > 20 | 
8 | COC(=O)c1cccc(NC(=O)/C=C/Oc2ccc(C(C)(C)C)cc2)c1 | 6030 | > 20 | 
9 | COC(=O)c1cccc(NC(=O)COc2ccc(C34CC5CC(CC(C5)C3)C4)cc2)c1 | 5030 | > 20 | 
10 | C=CCNC1=C2C[C@@H](C)C[C@H](OC)[C@H](O)[C@@H](C)/C=C(\C)[C@H](OC(N)=O)[C@@H](OC)/C=C\C=C(/C)C(=O)NC(=CC1=O)C2=O |  |  | inhibition [23]: Active; inhibition [24]: Active
11 | NC(=O)c1cccc(NC(=O)/C=C/Oc2ccc(C34CC5CC(CC(C5)C3)C4)cc2)c1 | > 20000 | > 20 | 
12 | CCN(CC)CCNC(=O)c1c(C)[nH]c(/C=C2\C(=O)Nc3ccc(F)cc32)c1C [SUNITINIB] |  |  | inhibition [25]: Active; Activity [26]: Non-toxic; inhibition [15]: Active

Further lines, with some results ahead:

Row | IC50 [1] [nM] | SMILES | Activity [2] [µM] | also measured
13 | 2170 | COC(=O)c1ccc(NC(=O)/C=C/Oc2ccc(C34CC5CC(CC(C5)C3)C4)cc2)cc1 | > 20 | 
14 | 1180 | CS(=O)(=O)c1cccc(NC(=O)/C=C/Oc2ccc(C34CC5CC(CC(C5)C3)C4)cc2)c1 | > 20 | 
15 | 1850 | O=C(/C=C/Oc1ccc(C23CC4CC(CC(C4)C2)C3)cc1)Nc1cccc(C(=O)NCCCn2ccnc2)c1 | > 20 | 
16 | 2540 | COC(=O)c1cccc(NC(=O)CCOc2ccc(C34CC5CC(CC(C5)C3)C4)cc2)c1 | > 20 | 
17 | 2440 | COC(=O)c1ccc(O)c(NC(=O)COc2ccc(C34CC5CC(CC(C5)C3)C4)cc2)c1 | > 20 | solubility kinetic [3]: 44.9 µM (≈ 19.6 µg/mL); solubility kinetic [4]: 68.2 µM (≈ 29.7 µg/mL); solubility kinetic [5]: 6.85 µM (≈ 2.98 µg/mL)
18 | 1040 | COC(=O)c1cccc(NC(=O)/C=C/Oc2ccc(C(C)(C)CC(C)(C)C)cc2)c1 | > 20 | 
19 | 820 | CCOC(=O)c1cccc(NC(=O)/C=C/Oc2ccc(C34CC5CC(CC(C5)C3)C4)cc2)c1 | > 20 | 
20 | 2620 | CN(C)CCOC(=O)c1cccc(NC(=O)/C=C/Oc2ccc(C34CC5CC(CC(C5)C3)C4)cc2)c1 | > 20 | 
21 | 120 | O=C(/C=C/Oc1ccc(C23CC4CC(CC(C4)C2)C3)cc1)Nc1cccc(C(=O)OCCN2CCOCC2)c1 | > 20 | inhibition [6]: inactive; inhibition [7]: Dose-dependent effect; inhibition [8]: Active; inhibition [9]: Active; inhibition [10]: Dose-dependent effect; inhibition [11]: Dose-dependent effect; inhibition [12]: Dose-dependent effect; inhibition [13]: inactive; Activity [14]: inactive; inhibition [15]: Active; solubility kinetic [3]: 61.3 µM (≈ 32.5 µg/mL); Activity [16]: Non-toxic; inhibition [17]: Active; inhibition [18]: Dose-dependent effect; inhibition [19]: Active; solubility kinetic [4]: 45.1 µM (≈ 23.9 µg/mL); inhibition [20]: Dose-dependent effect; inhibition [21]: Dose-dependent effect; solubility kinetic [5]: 113 µM (≈ 60 µg/mL); inhibition [22]: Dose-dependent effect
22 | 1070 | O=C(/C=C/Oc1ccc(C23CC4CC(CC(C4)C2)C3)cc1)Nc1cccc(C(=O)NCCN2CCOCC2)c1 | > 20 | 
23 | 1350 | O=C(/C=C/Oc1ccc(C23CC4CC(CC(C4)C2)C3)cc1)Nc1cccc(C(=O)OCCN2CCCC2)c1 | > 20 | 
24 | 1340 | O=C(/C=C/Oc1ccc(C23CC4CC(CC(C4)C2)C3)cc1)Nc1cccc(C(=O)NCCc2ccncc2)c1 | > 20 | 
25 | 2380 | NS(=O)(=O)c1cccc(NC(=O)/C=C/Oc2ccc(C34CC5CC(CC(C5)C3)C4)cc2)c1 | > 20 | 
26 | 1840 | COCCOC(=O)c1cccc(NC(=O)/C=C/Oc2ccc(C34CC5CC(CC(C5)C3)C4)cc2)c1 | > 20 | 
